Source: PubChem (several laboratories)
procasp7 counter = counter-screen: procaspase-7 (human) activation | P55210 | activation, % at 8.5 µM | recombinant procaspase-7, Ac-DEVD-pNA absorbance 405 nm; D23A/D198A/D206A triple mutant, cannot self-cleave; scale: DMSO 0, 5 µM enzyme 100 | 330,000 tested, 0.093% active;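 active = percent activation above the screen-wide mean plus 3 SD, cut at about 25% in these data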
Target sequence (P55210 whole entry D23A/D198A/D206A): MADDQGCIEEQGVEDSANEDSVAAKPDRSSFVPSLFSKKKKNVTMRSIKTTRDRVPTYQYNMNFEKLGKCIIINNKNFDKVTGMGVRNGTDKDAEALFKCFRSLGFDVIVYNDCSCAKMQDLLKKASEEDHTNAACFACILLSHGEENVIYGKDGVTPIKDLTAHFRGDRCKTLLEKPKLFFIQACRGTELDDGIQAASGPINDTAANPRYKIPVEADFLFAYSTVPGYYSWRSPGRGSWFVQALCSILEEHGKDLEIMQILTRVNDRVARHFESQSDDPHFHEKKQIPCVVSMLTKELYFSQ
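System: Procaspase-7 triple mutant (PC-7 D3A); measure: % activation from two-timepoint absorbance difference, scaled to controls; times: 1 h compound preincubation, 2 h substrate cleavage, 25 °C; also added: Ac-DEVD-pNA substrate, 400 µM as added; measured by: Epi-absorbance of released pNA at 405 nm, two timepoints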
KLK7 zymogen act = proKLK7 (human) activation, primary screen. P49862. purified proKLK7, EDANS-DABCYL substrate fluorescence; 100% is mature enzyme control, 0% vehicle. activation, % at 7 µM. 370,000 tested, 0.9% active. AID 652039;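 active = activation above the mean of all tested compounds plus 3 SD, computed per campaign excluding outliers beyond control limits, cut at about 13% in these data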
Target sequence (P49862 whole entry, looked up): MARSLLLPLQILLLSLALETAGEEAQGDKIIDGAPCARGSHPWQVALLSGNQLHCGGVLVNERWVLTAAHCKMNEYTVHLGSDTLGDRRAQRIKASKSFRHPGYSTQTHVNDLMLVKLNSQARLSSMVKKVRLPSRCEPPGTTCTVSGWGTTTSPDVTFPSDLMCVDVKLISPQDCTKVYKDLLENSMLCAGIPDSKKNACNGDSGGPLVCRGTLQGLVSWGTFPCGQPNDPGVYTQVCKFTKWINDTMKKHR
proCasp3 act = procaspase-3 (human) activation; P42574; recombinant procaspase-3 D3A, Ac-DEVD-pNA absorbance 405 nm; activation, % at 8.5 µM; 330,000 tested, 0.11% active; AID 463141;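 active = activation above the mean of all tested compounds plus 3 SD, cut at about 21% in these data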;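 also: 0% = DMSO alone and 100% = DMSO wells spiked with extra 5 µM PC-3 D3A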
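material = Procaspase-3 D3A mutant | probe or stimulus = Ac-DEVD-pNA | compound = single dose, 8.5 µM nominal compound, 0.8% DMSO | timing = 1 h preincubation, 2 h reaction | measured by = 405 nm absorbance of p-nitroaniline, reads at 0 and 120 min | benchmarks = DMSO-only low control, 5 µM PC-3 D3A high control | repeats = singlicate, each compound tested once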
Neddylation inh = cullin neddylation inhibition; P61081+Q13564; TR-FRET cullin neddylation, biochemical; calls only at 25 µM; 360,000 tested, 0.58% active; AID 651699; in the data active = inhibition above about 36%
KLK7 act conf = confirmation of human kallikrein-7 zymogen activators; shares compounds with KLK7 zymogen act; purified proKLK7, EDANS-DABCYL substrate fluorescence; scaled: vehicle 0, mature enzyme 100; activation, % at 7 µM; 3,200 tested, 68% active; AID 686949;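 active = activation, as change over the incubation, above the mean of all tested compounds plus 3 SD, cut at about 13% in these data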
EDANS interfere = counter-screen for kallikrein-7 activators: EDANS-DABCYL optical interference. shares compounds with KLK7 zymogen act. EDANS-DABCYL substrate fluorescence interference, no enzyme, 4 h; solvent 0%, active enzyme control 100%. activation, % at 7 µM. 3,200 tested, 80% active. AID 686952;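 active = activation above the all-compound mean plus 3 SD, ignoring values outside control-based bounds, cut at about 4.8% in these data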;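 also: value is the 4 h activation minus the activation read at time zero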
K7 EDANS ctr = optically interferes with EDANS-DABCYL fluorescence, kallikrein-7 activator counter-screen; shares compounds with KLK7 zymogen act; EDANS-DABCYL peptide fluorescence interference, no enzyme; EC50, µM; 250 tested, 20% active;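 active = compounds that raise the fluorescence signal in this interference counterscreen, with EC50 at or below 10 µM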;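 also: intact quenched peptide substrate alone read at 355 nm excitation and 520 nm emission; signal is fluorescence gain from T0 to T4 after four hours at room temperature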
* = called active by the depositor; i = inactive; nt = no result shown. Rows were chosen to be rich in hits. Some 1.6% of all compounds tested hit in one or more screens of this group.

SMILES | procasp7 counter | KLK7 zymogen act | proCasp3 act | Neddylation inh | KLK7 act conf | EDANS interfere | others
N=c1c(C(=O)NCC2CCCO2)cc2c(=O)n3ccccc3nc2n1Cc1ccccc1 (stereo not given) | -13.8 | 118.0* | -14.0 | nt | 23.7* | 22.8*
CCSc1nc(N)c2c3c(sc2n1)CN(C)CC3 | -2.6 | nt | 5.0 | nt | nt | nt
S=c1[nH]nc(-c2cc3c(s2)-c2ccccc2CC3)o1 | 7.5 | 38.8* | 2.6 | i | 70.0* | 69.6*
O=C(NCc1cccnc1)c1cccn2c(=O)c3sccc3nc12 | 4.4 | 19.1* | -1.2 | nt | 67.2* | 73.7*
N#Cc1nc(-c2ccccc2)oc1NCCN1CCCCC1 | 10.2 | 40.2* | 5.3 | nt | 8.4 | 10.5*
FC(F)(F)c1ccccc1-n1c(CN2CCCCC2)n[nH]c1=S | -15.5 | -0.5 | -9.1 | i | nt | nt
CCOC(=O)C1=C(C)N=c2s/c(=C\c3ccc(OCC(=O)O)cc3)c(=O)n2C1c1ccc(Cl)cc1 (stereo not given) | nt | -0.3 | nt | i | nt | nt
O=C(c1cc2c(=O)n3ccccc3nc2s1)N1CCN(Cc2ccccc2)CC1 | 1.9 | 25.1* | -6.4 | nt | -76.2 | -92.6
O=C(c1ccco1)N1CCN(C(=O)c2cc3ccccc3oc2=O)CC1 | 1.0 | 0.5 | 2.6 | i | nt | nt
Cc1ccc(NC(=O)Cc2ccc(F)cc2)c(S(=O)(=O)N2CCOCC2)c1 | nt | -0.2 | nt | nt | nt | nt
COc1ccc2[nH]c(=O)c(C(c3nnnn3CC3CCCO3)N3CCc4ccccc4C3)cc2c1 (stereo not given) | -3.3 | 20.5* | -6.3 | i | 11.4 | 9.9*
COc1ccc2c(c1)c[n+](C)c1c3cc(OC)c(OC)cc3ccc21 | nt | -1.5 | nt | i | nt | nt
O=C(O)c1c2c(nc3ccccc13)/C(=C/c1ccc(O)cc1)CC2 | 2.0 | 28.2* | 3.1 | nt | 68.2* | 70.2*
c1ccc(CC2CCN(C3=Nc4cccc5cccc3c45)CC2)cc1 | -4.3 | nt | 0.6 | i | nt | nt
c1ccc2c(c1)ccc1nnc(SCc3ccc4c(c3)OCCO4)n12 | 3.1 | 0.2 | 10.9 | i | nt | nt
COc1ccc(OC)c(/C=C/C(=O)NCCc2nc3ccccc3[nH]2)c1 | -3.1 | 49.0* | 1.0 | nt | 37.2* | -31.3 | K7 EDANS ctr=>69.5
CCOc1ccc(-n2c(SCC(=O)c3ccccc3Cl)nnc2-c2ccncc2)cc1 | nt | 0.5 | nt | nt | nt | nt
CCN(CC)CCCC(C)NC(=O)c1ccc(C(F)(F)F)cc1 (stereo not given) | 6.2 | 0.1 | 4.5 | i | nt | nt
COC(=O)c1ccc(S(=O)(=O)N2CCC(NC(=O)CCc3ccccc3)CC2)cc1 | nt | 0.4 | nt | nt | nt | nt
COc1ccc(C(=O)NC(=S)NNC(=O)c2ccccc2O)cc1 | 1.5 | -0.4 | -3.3 | i | nt | nt
COC(=O)c1nc2nc(-c3cccs3)cc(C(F)(F)F)n2n1 | 9.6 | 204.8* | -8.0 | nt | 63.4* | 66.9*
COc1cccc(/C=C2\CC3(OC(=O)c4ccccc4)CCCN2C3)c1 (stereo not given) | nt | 0.3 | nt | nt | nt | nt
O=C1c2ccccc2C(=O)N1CCC#Cc1ccc2cc(CCO)oc(=O)c2c1 | 0.8 | -0.3 | 8.7 | i | nt | nt
O=C(Oc1cc2oc(=O)c3c(c2cc1Cl)CCCC3)c1ccco1 | -3.7 | 55.1* | -6.2 | i | 396.9* | 406.3*
COC(=O)[C@H]1C[C@@]2(C)c3ccccc3N(C(=O)OC(C)(C)C)[C@H]2N1C(=O)OC(C)(C)C | nt | -0.3 | nt | nt | nt | nt
SMILES | procasp7 counter | KLK7 zymogen act | proCasp3 act | Neddylation inh | KLK7 act conf | EDANS interfere | others
CCOC(=O)C1=C2c3ccc4ccccc4c3CC(C)(C)N2C(=O)C1=O | 1.5 | 11.4 | 3.3 | i | nt | nt
Cc1cc(Nc2ccc(Cl)cc2)n(-c2ccccc2)n1 | 6.6 | -0.2 | -5.2 | i | nt | nt
CC(C)C(NS(=O)(=O)c1ccc2c3c(cccc13)C(=O)N2)C(=O)O (stereo not given) | 2.2 | 24.8* | 0.0 | nt | 23.1* | 33.2*
COc1ccc(NC(=S)NNC(=O)c2cccs2)cc1 | -7.8 | 20.7* | -10.2 | i | 8.3 | 8.5*
Cc1ccc(-c2nnc(N(C)C(=O)C3CCCO3)s2)cn1 (stereo not given) | 3.4 | 2.6 | -1.4 | i | nt | nt
COc1ccc(C2Nc3ccccc3NC3=C2C(=O)CC(C)(C)C3)cc1 (stereo not given) | -5.6 | -7.7 | 5.9 | i | nt | nt
Cc1ccc(NC(=O)CSC(C)C(=O)OCc2cc(=O)oc3cc(O)ccc23)cc1 (stereo not given) | nt | 241.2* | nt | nt | 314.3* | 275.5*
COc1ccc2cnn(CCOc3cc(C)ccc3C(C)C)c(=O)c2c1OC | 3.0 | 0.0 | -4.4 | i | nt | nt
CCC(NC(=O)Cn1c(-c2ccccc2)cc(C(C)=O)c1C)c1ccccc1 (stereo not given) | nt | 0.5 | nt | nt | nt | nt
CC(C)c1c(C(=O)N/N=C/c2ccc(OCc3ccccc3)cc2)nnn1-c1nonc1N | -2.2 | -0.2 | 3.7 | nt | nt | nt
O=C(Nc1ccc(-c2nc3ccccc3[nH]2)cc1)c1cccc(N2C(=O)CCC2=O)c1 | -6.0 | 127.0* | -9.6 | nt | 167.4* | 170.8*
COc1ccc(NC(=O)c2cccs2)cc1 | -4.0 | -0.4 | 6.1 | i | nt | nt
CN(C)c1ccc(C(=O)NCCc2ccccc2-c2ccccc2CCC(=O)NCc2ccccc2)cc1 | nt | 0.3 | nt | nt | nt | nt
Cc1ccc(NC(=O)CN(C)C(=O)COC(=O)c2ccc(Cl)cc2O)cc1 | 7.2 | -0.1 | 2.8 | i | nt | nt
N#CC1=C(N)C(C#N)(C#N)C(c2ccncc2)C2CN(C(=O)OCc3ccccc3)CC=C12 (stereo not given) | -9.6 | 17.3* | -18.1 | i | 36.0* | 35.2*
CC1CN(C2=Nc3cccc4cccc2c34)CC(C)O1 (stereo not given) | -13.8 | 44.0* | -8.3 | i | 6.4 | 5.7*
Cc1ccc(N2C(N)=C(C#N)C(c3cccnc3)C3=C2CC(C)(C)CC3=O)cc1 (stereo not given) | 13.1 | 0.4 | -3.5 | i | nt | nt
CCc1cc2c(CN3CCN(Cc4ccccc4)CC3)cc(=O)oc2cc1O | nt | 62.0* | nt | nt | 21.1* | -15.0 | K7 EDANS ctr=>69.5
O=C(COc1ccccc1Cl)N1CCN(c2ccc([N+](=O)[O-])c(N3CCOCC3)c2)CC1 | -4.9 | -0.3 | -7.3 | i | nt | nt
c1ccc(-c2cc(-c3ccccc3)n3ncnc3n2)cc1 | -1.0 | 0.5 | 5.0 | i | nt | nt
CN1CC=C2C(C#N)=C(N)C(C#N)(C#N)C(c3ccsc3)C2C1 (stereo not given) | -8.0 | 15.4* | -5.8 | nt | 56.9* | 54.6*
O=C(CCCc1ccccc1)NCCS(=O)(=O)N1CCN(c2ccc(F)cc2)CC1 | 2.4 | -0.2 | -7.7 | i | nt | nt
CN(Cc1ccccc1)S(=O)(=O)c1cccc(C(=O)OCC2CCCCC2)c1 | nt | -0.1 | nt | nt | nt | nt
COC(=O)C[C@H]1CC[C@H]2[C@H](COc3ccc(NS(=O)(=O)c4cccc(F)c4)cc3C(=O)N2C)O1 | nt | -0.3 | nt | nt | nt | nt
Cc1c(C)c2c(OCC(=O)NCC(=O)NCC(=O)O)cc3c(c2oc1=O)CCC(C)(C)O3 | -4.3 | 57.1* | 2.5 | nt | 78.9* | 79.3*
COC(=O)COc1cc(OCC(=O)OC)c2c(C)c(Cl)c(=O)oc2c1 | 11.2 | 191.7* | 1.8 | nt | 303.6* | 277.2*
